Assay results taken from publication PMC2872922 (Journal of medicinal chemistry, 2010).

What was measured:
[1] = biological target: K18 tau fragment bearing the P301L mutation (K18PL) (Homo sapiens, UniProt P10636, P618L); assay: Heparin-induced tau K18PL fibrillization assay monitored by thioflavine-T; format: biochemical
[2] = Brain and plasma levels 1 h after i.p. administration; format: in vivo; details: female, B6C3F1, mouse, brain, ip, 5 mg/kg, Brain level, mice, 5 mg/kg i.p.
Procedure, shortened: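 Two-month-old female B6C3F1 mice, three per compound, given test compound 5 mg/kg i.p. and sampled at 1 h. Brain hemispheres were homogenised in 10 mM ammonium acetate pH 5.7 (1:2 w/v), and plasma was collected on EDTA. Samples were acetonitrile-extracted and quantified by LC-MS/MS (MRM, positive ESI) against spiked brain/plasma standards (4–4000 ng/mL) using a 1/x-weighted linear fit and triplicate injections.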

[3] = Brain and plasma levels after oral administration; format: in vivo; details: mice, oral gavage 5 mg/Kg
Procedure, shortened: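 Female B6C3F1 mice, two months old, were dosed with test compound at 5 mg/kg by oral gavage. Brain homogenate (10 mM ammonium acetate pH 5.7, 1:2 w/v) and EDTA plasma were extracted with acetonitrile. Levels were measured by LC-MS/MS with MRM detection, quantified from matrix-matched standard curves (4–4000 ng/mL) by 1/x-weighted linear regression on the mean of triplicate injections.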

[4] = Phase 2 study, 321 patients with mild or moderate AD; cited from earlier work
[5] = biological target: tau40-promoted MT-polymerization (tubulin) (Homo sapiens, UniProt P10636); assay: MT-assembly; format: biochemical; details: 50 μM compound, 30 μM tubulin, 20 μM tau40
Chain of tau40-promoted MT-polymerization (tubulin) (P10636 1-441 isoform P10636-8): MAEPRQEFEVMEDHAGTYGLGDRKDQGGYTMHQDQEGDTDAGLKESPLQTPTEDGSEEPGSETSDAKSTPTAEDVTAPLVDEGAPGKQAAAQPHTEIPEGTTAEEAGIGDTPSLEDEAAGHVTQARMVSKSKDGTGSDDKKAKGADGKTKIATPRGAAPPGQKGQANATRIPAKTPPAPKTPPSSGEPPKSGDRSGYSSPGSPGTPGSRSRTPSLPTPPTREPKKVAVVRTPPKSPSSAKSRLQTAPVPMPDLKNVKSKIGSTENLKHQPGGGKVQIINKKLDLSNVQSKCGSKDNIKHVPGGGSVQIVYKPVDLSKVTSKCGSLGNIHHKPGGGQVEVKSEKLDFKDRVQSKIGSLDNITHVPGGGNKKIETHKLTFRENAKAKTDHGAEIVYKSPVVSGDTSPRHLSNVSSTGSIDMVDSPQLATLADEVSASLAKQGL
Procedure, shortened: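 Wild-type full-length human tau40 (2N4R) was preincubated with test compound for 120 min at room temperature in RAB (100 mM MES pH 6.9, 1 mM […], 0.5 mM MgSO4). Bovine brain tubulin and GTP were then added. Final concentrations were 30 μM tubulin, 20 μM tau, 50 μM compound and 2 mM GTP, with a DMSO control. Polymerisation was followed at 37 °C by A340 every minute for 45 min.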

Chain of K18 tau fragment bearing the P301L mutation (K18PL) (P10636 561-689 P618L): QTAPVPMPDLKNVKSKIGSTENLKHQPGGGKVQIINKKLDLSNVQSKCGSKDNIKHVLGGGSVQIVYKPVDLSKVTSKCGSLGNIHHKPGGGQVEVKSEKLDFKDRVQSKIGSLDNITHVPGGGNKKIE

IC50 [1] [µM] | Compound | other results
8.1 ± 5.7 | Nc1scc2c(C(=O)NC3CC3)nn(-c3ccc(Cl)cc3)c(=O)c12 [Compound 16, 5-Amino-3-(4-chlorophenyl)-N-cyclopropyl-4-oxo-3,4-dihydrothieno[3,4-d]pyridazine-1-carboxamide] | concentration at 1 h [2]: > 800 ng/g; Brain concentration after oral administration [3]: significant concentrations
 | CN(C)c1ccc2nc3ccc(=[N+](C)C)cc-3sc2c1 [methylene blue] | Cognitive decline compared to placebo [4]: significant reduction in cognitive decline
3.1 ± 0.6 | CC(C)NC(=O)c1nn(-c2ccc(Br)cc2)c(=O)c2c(N)scc12 [Compound 19, 5-Amino-3-(4-bromophenyl)-N-isopropyl-4-oxo-3,4-dihydrothieno[3,4-d]pyridazine-1-carboxamide] | 
32 ± 4.1 | CCN(C)C(=O)c1nn(-c2ccc(Cl)cc2)c(=O)c2c(N)scc12 [Compound 18, 5-Amino-3-(4-chlorophenyl)-N-ethyl-N-methyl-4-oxo-3,4-dihydrothieno[3,4-d]pyridazine-1-carboxamide] | 
20.5 ± 13.6 | CN(C)C(=O)c1nn(-c2ccc(Cl)cc2)c(=O)c2c(N)scc12 [Compound 17, 5-Amino-3-(4-chlorophenyl)-N,N-dimethyl-4-oxo-3,4-dihydrothieno[3,4-d]pyridazine-1-carboxamide] | 
5.9 ± 4.7 | CC(C)NC(=O)c1nn(-c2ccc(Cl)cc2)c(=O)c2c(N)scc12 [Compound 15, 5-Amino-3-(4-chlorophenyl)-N-isopropyl-4-oxo-3,4-dihydrothieno[3,4-d]pyridazine-1-carboxamide] | concentration at 1 h [2]: > 800 ng/g; Brain concentration after oral administration [3]: significant concentrations
21.7 ± 16 | CNC(=O)c1nn(-c2ccc(Cl)cc2)c(=O)c2c(N)scc12 [Compound 13, 5-Amino-3-(4-chlorophenyl)-N-methyl-4-oxo-3,4-dihydrothieno[3,4-d]pyridazine-1-carboxamide] | 
6.9 ± 3.4 | CCNC(=O)c1nn(-c2ccc(Cl)cc2)c(=O)c2c(N)scc12 [Compound 14, 5-Amino-3-(4-chlorophenyl)-N-ethyl-4-oxo-3,4-dihydrothieno[3,4-d]pyridazine-1-carboxamide] | concentration at 1 h [2]: > 800 ng/g

Compound | IC50 [1] [µM] | other results
CC(C)OC(=O)c1nn(-c2ccc(Cl)cc2)c(=O)c2c(N)scc12 [Compound 10, Isopropyl 5-amino-3-(4-chlorophenyl)-4-oxo-3,4-dihydrothieno[3,4-d]pyridazine-1-carboxylate] | 1.6 ± 1.1 | Interference with the normal MT-stabilizing function of tau [5]: did not appear to interfere
Nc1scc2c(C(=O)O)nn(-c3ccc(Cl)cc3)c(=O)c12 [Compound 11, 5-Amino-3-(4-chlorophenyl)-4-oxo-3,4-dihydrothieno[3,4-d]pyridazine-1-carboxylic acid] | 5.4 ± 2.3 | Interference with the normal MT-stabilizing function of tau [5]: did not appear to interfere
CCOC(=O)c1nn(-c2ccc(Cl)cc2)c(=O)c2c(N)scc12 [Compound 8, Ethyl 5-amino-3-(4-chlorophenyl)-4-oxo-3,4-dihydrothieno[3,4-d]pyridazine-1-carboxylate] | 3.8 ± 1.6 | Interference with the normal MT-stabilizing function of tau [5]: did not appear to interfere
